From PubChem
HTRA1 inh: blocks human HTRA1 serine peptidase | Q92743 | recombinant HTRA1, FP-rhodamine activity-based probe, fluorescence polarization | actives 0.5% (n = 340,000) | inhibition, % at 5.96 µM; in the data active means inhibition above about 36%;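 further: 0% = enzyme with DMSO and 100% = wells lacking enzyme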
ABHD4 inh: inhibitors of mouse ABHD4; Q8VD66; purified mABHD4, FP-Rh probe fluorescence polarization; inhibition, % at 8.92 µM; actives 0.54% (n = 370,000); AID 720543;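 active means inhibition exceeding the mean over every tested compound plus 3 SD, cut at about 30% in these data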;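 further: 0% = plate median of compound wells and 100% = S159A mutant with DMSO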
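Assay system: wild-type mouse ABHD4 protein; compound: single nominal dose of 8.92 µM, 0.89% DMSO final; schedule: 45 min + 60 min at 25 °C; measured by: FP readout, ex 525 nm / em 598 nm; evaluation: % inhibition of FP-Rh probe binding versus controls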
LEDGF integ inh: blocks HIV-1 LEDGF/p75-dependent DNA integration; TR-FRET IN-LEDGF/p75 DNA integration, Eu/Cy5; AID 743269; actives 0.64% (n = 370,000); inhibition, % at 3.7 µM;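 active means inhibition above the screen-wide mean plus 3 SD, cut at about 13% in these data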;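 further: signal is the Cy5 over europium emission ratio at 671 and 618 nm; 0% = plate median of compound wells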
SIAE primary: human SIAE inhibition, primary screen | SIAE FP-Rh probe binding, fluorescence polarization | actives 0.69% (n = 370,000) | inhibition, % at 9.66 µM;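 active means inhibition above a cutoff: mean of compounds within the control limits plus 3 SD of those, cut at about 17% in these data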;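 further: 0% = plate median of compound wells and 100% = probe without SIAE protein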
Target sequence (Q9HAT2 whole entry, looked up): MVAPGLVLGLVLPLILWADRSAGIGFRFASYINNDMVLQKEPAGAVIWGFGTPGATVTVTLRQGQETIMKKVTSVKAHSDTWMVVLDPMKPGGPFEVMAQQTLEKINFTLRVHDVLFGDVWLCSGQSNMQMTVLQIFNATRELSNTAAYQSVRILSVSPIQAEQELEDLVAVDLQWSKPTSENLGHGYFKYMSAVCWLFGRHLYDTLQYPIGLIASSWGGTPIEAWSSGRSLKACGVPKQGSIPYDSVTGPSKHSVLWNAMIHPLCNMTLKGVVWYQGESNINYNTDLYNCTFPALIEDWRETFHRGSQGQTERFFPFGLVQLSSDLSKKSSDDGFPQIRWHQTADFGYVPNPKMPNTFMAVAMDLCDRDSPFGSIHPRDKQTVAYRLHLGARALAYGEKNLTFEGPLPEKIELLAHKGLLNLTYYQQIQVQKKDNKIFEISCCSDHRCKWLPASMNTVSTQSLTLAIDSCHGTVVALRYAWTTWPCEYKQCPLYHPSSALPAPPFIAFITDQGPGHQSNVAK
TDP2 absorb: blocks human TDP2 phosphodiesterase activity; O95551; recombinant TDP2, T5PNP hydrolysis, p-nitrophenol absorbance 415 nm; inhibition, % at 12.8 µM; actives 0.34% (n = 370,000); AID 720702;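 active means inhibition above the mean of all tested compounds plus 3 SD, set per campaign, cut at about 25% in these data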;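 further: 0% = DMSO with enzyme and 100% = buffer with substrate but no TDP2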
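System – recombinant human TDP2 · Quantity – TDP2 enzyme at 120 nM final · Doses – single concentration, 12.8 µM nominal, with 1% DMSO · Incubation – 2 h at 37 °C · Measured by – epi absorbance of p-nitrophenol freed from T5PNP by hydrolysis · Read-out – % inhibition relative to enzyme-containing and enzyme-free wells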
TCR-CD3 inh: inhibitors of human TCR-CD3 interaction | TAMRA-labeled TCR probe fluorescence, biochemical | inhibition, % at 9.4 µM | actives 0.37% (n = 360,000) | AID 651800; in the data active means inhibition above about 19%;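 further: recombinant mutant TCR 2C K166C tagged with TAMRA read by polarization; 0% = receptor in buffer alone and 100% = receptor with positive control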
Active calls of the source: *; . = no result shown. Rows were chosen to be rich in hits. Some 2.2% of all compounds tested hit in one or more screens of this group.

SMILES	HTRA1 inh	ABHD4 inh	LEDGF integ inh	SIAE primary	TDP2 absorb	TCR-CD3 inh
CCN(C(=O)COC(=O)CCC(=O)c1ccccc1)c1c(N)n(Cc2ccccc2)c(=O)[nH]c1=O	2.1	-5.3	1.5	25.8*	3.2	1.4
CCSC(=Nc1ccccc1)C1=C(O)COC1=O	-2.3	-11.3	-1.8	18.7*	2.8	-0.5
CCOc1cc(CNc2ccc3cn[nH]c3c2)ccc1OC	-5.7	13.6	0.8	0.6	29.9*	-11.1
N=C1/C(=C/c2ccc(Br)o2)C(=O)N=C2SC(CC(=O)N3CCCC3)=NN12	-13.7	-21.0	16.0*	-12.7	6.4	7.6
O=C(NCCc1ccccc1)C(c1cccs1)N(C(=O)c1csnn1)C1CC1 (configuration not stated)	-5.4	-0.2	0.2	17.6*	-0.8	5.7
O=C(Nc1ccc2nc(-c3ccco3)c(-c3ccco3)nc2c1)NC1CC1	50.8*	.	.	.	.	.
CCN1CCN(c2cc(C(C)C)nc3c(-c4ccccc4)c(C)nn23)CC1	.	13.9	1.1	18.5*	4.4	2.7
O=C(Nc1ccccc1C(F)(F)F)NC1(C(=O)N2CCOCC2)CCCCC1	-4.3	20.9	24.7*	0.1	2.8	10.3
COc1cccc(CN(C(=O)c2cnccn2)C(C(=O)NC2CCCCC2)c2cc(OC)c(OC)c(OC)c2)c1 (configuration not stated)	0.9	0.2	-3.0	-7.0	-1.0	4.2
Nc1c(C(=O)Nc2ccc(Br)cc2)sc2nc(-c3ccco3)ccc12	10.9	5.7	14.6*	15.5	1.1	7.0
COc1ccc(CCNC(=O)c2cc(-c3ccccn3)nc3ccccc23)cc1	0.9	5.6	-1.4	-2.4	-0.5	-8.2
CC(=O)CC[C@@H]1CC[C@]2(CCCN(C(=O)c3ccno3)C2)O1	.	-1.8	-3.8	-0.2	17.5	.
Cc1ccc2c(c1)C1CS(=O)(=O)N(CC(C)C)CN1C2 (configuration not stated)	.	-0.3	0.7	-2.2	-4.8	.
C=CCN1C(=O)[C@@H](CC(=O)NCc2ccc(OC)c(OC)c2)[C@]2(C(=O)OCC)CCCCC/C=C/12	.	-2.4	-4.9	1.4	-5.2	.
Cc1oc(-c2ccc(F)cc2)cc1-c1nn2c(-c3ccoc3C)nnc2s1	9.9	14.1	38.4*	2.0	1.4	5.3
CC(=O)Oc1cc2cccc(OC(C)=O)c(=O)c2c(OC(C)=O)c1OC(C)=O	69.8*	.	.	.	.	.
O=C(CCc1ccccc1-c1ccccc1CCNC(=O)c1ccc(F)c(F)c1)NCc1ccccc1	.	2.8	0.7	-0.9	3.1	.
O=[N+]([O-])c1ccc(O)c(/C=N/n2cnc3ccccc32)c1	7.4	-1.4	1.4	-9.8	-5.4	-1.1
CC(C)CCC(CCNCc1ccccn1)c1ccc(Cl)cc1 (configuration not stated)	19.2	24.6	15.3*	1.8	-1.5	2.6
COc1ccc(C(=O)Oc2c(CN3CCOCC3)cc(Cl)c3cccnc23)cc1OC	.	5.7	-3.5	10.2	1.1	6.8
CCOC(=O)Cc1cc(=O)n(-c2nc3ccccc3s2)[nH]1	49.1*	4.4	3.1	9.8	-7.3	15.6
CCOC(=O)[C@@]12CCCC=C1N(CCc1ccc(Cl)cc1)C(=O)[C@H]2CC(=O)N1CCN(C(=O)c2ccco2)CC1	.	-2.0	4.4	6.8	1.2	.
Cc1sc2nc(CSCC(=O)N(CCC#N)c3ccccc3)[nH]c(=O)c2c1C	-3.7	6.0	-0.8	-2.3	-1.3	20.2*
COC(=O)c1cc2c(c3c4cc(C)ccc4n(S(=O)(=O)c4ccc(C)cc4)c13)C(=O)N(Cc1ccccc1)C2	.	-3.7	-2.6	-3.0	-7.8	-6.6
Cc1ccc(S(=O)(=O)Nc2ccccn2)c(C)c1	0.0	6.1	-1.4	1.4	-3.8	-2.8
SMILES	HTRA1 inh	ABHD4 inh	LEDGF integ inh	SIAE primary	TDP2 absorb	TCR-CD3 inh
CCOc1ccccc1-c1c2cc(O)c(=O)cc-2oc2cc(O)c(O)cc12	85.1*	.	.	.	.	.
COC(=O)c1cc(NS(=O)(=O)c2ccc(N3CCOCC3)c(NC(C)=O)c2)cc(C(=O)OC)c1	2.3	4.5	1.6	-2.2	1.2	5.4
Cc1ccc(NC2=C/C(=N\S(=O)(=O)c3cccs3)c3ccccc3C2=O)c(C)c1	53.4*	.	.	.	.	.
CC(=O)Nc1ccc(NC2=CC(=O)c3ccccc3C2=O)cc1	5.5	2.8	0.7	1.9	-12.5	6.4
CC(=O)N=c1c(C#N)cc2c(=O)n3cccc(C)c3nc2n1Cc1ccco1	.	1.7	-0.7	1.4	1.6	-8.0
CCOC(=O)NC1(Nc2cccc(Cl)c2)Oc2ccccc2O1	20.7	32.4*	4.5	12.4	-0.7	6.3
CC1=NN(c2ccccc2C)C(=O)C1	-2.1	0.2	9.4	5.8	50.7*	8.3
CC(C)c1ccc(OC[C@@H](O)CN2CCC(C(O)(c3ccccc3)c3ccccc3)CC2)cc1	.	10.3	-2.3	2.7	-8.2	.
CN(CC(=O)Nc1ccc(F)cc1)C(=O)Cc1ccsc1	8.4	-3.7	-1.4	3.2	0.8	-5.5
O=C1c2ccccc2C(=O)N1/N=C/c1ccc(O)c(O)c1O	44.1*	.	.	.	.	.
COC(=O)c1c(C)[nH]c(C=Nc2ccc(OC)cc2)c1C	-0.1	0.9	-2.2	-4.8	2.1	-3.7
O=C(Nc1cccc(C(F)(F)F)c1)c1ccc2nc(-c3ccco3)c(-c3ccco3)nc2c1	67.1*	8.6	-0.8	-1.9	-5.6	-6.8
CC(C)CC1NC(=O)c2ccccc2-n2c1nc1ccccc1c2=O (configuration not stated)	.	3.6	1.6	-1.3	-9.3	0.1
CN(C)c1ccc(N=Cc2ccco2)cc1	54.6*	.	.	.	.	.
CCCCCCCCCCCCCCCC[N+](C)(C)CCN(Cc1ccc(OC)cc1)c1ncccn1	52.4*	.	.	.	.	.
O=S(=O)(O)c1cc(O)c2ccc(Nc3ccccc3)cc2c1	21.1	63.2*	31.8*	14.2	16.9	34.8*
COc1ccccc1/C=N/NC(=O)c1c(-c2ccccc2)noc1C	-2.8	-5.5	1.9	-1.1	-7.4	-0.6
O=C(NCC1COc2ccccc2O1)c1ccc(NC(=O)C(Cl)Cl)cc1 (configuration not stated)	.	-7.5	1.3	-0.6	-1.8	.
Cc1cc(C)c(NC(=O)COC(=O)c2ccc([N+](=O)[O-])s2)c(C)c1	12.9	-4.6	1.5	2.4	-8.1	0.7
